Shown are actives, neighbours in structure and some others; about 3.9% of the full set was active somewhere.
TAAR1 agonist = human TAAR1 agonism; actives 0.99% (n = 360,000); activation, % at 3 µM; CHO RD-HGA16 TAAR1, Fluo-8 calcium fluorescence; vehicle wells 0%, saturating PEA agonist 100%;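 active = activation above the mean activation of all test compounds in the run plus 3 SD, cut at about 38% in these data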
Target sequence (Q96RJ0 whole entry, looked up): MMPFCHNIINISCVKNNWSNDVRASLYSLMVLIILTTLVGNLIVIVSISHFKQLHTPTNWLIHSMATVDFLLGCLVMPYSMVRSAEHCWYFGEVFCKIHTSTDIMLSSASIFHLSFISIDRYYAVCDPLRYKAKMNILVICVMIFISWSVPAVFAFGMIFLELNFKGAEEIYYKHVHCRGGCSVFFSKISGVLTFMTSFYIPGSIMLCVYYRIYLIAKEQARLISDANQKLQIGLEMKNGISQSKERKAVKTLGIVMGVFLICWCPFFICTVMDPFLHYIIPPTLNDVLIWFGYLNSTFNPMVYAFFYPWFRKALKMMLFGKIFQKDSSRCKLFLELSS
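Signal – calcium-sensitive Fluo-8 signal, excitation 470-495, emission 515-575 nm · System – RD-HGA16 (CHO) cells co-expressing Gα16 and hTAAR1 · Incubation – 17-24 h seeding, 75 min 37 °C dye, 30 min RT · Compound dosing – 3 µM single concentration · Repeats – no replicates (n 1)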
CHO parental Ca = counter-screen for OX1R antagonists: effect in parental CHO cells. parental CHO-K1, ATP-induced calcium, Fluo-8 fluorescence. inhibition, % at 5.6 µM. actives 0.63% (n = 330,000). AID 463079;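 active = inhibition above that plate's mean sample inhibition plus 3 SD, cut at about 26% in these data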;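 note: 0% = ATP-challenged DMSO wells and 100% = DMSO wells without ATP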
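Material – parental CHO cells · Reagent – ATP stimulus · Compound – single nominal dose of 5.6 µM per compound · Detection – Fluo-8 fluorescence · Read-out basis – percent inhibition of calcium signal · Controls – ATP-challenged DMSO wells low, unchallenged DMSO wells high · Repeats – no replicates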
OX1R antag-1 = antagonists of human orexin 1 receptor | CHO/OX1R cells, Fluo-8 calcium fluorescence, orexin A | inhibition, % at 5 µM | actives 0.43% (n = 330,000) | O43613 | AID 434989;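 active = inhibition above its plate's threshold, mean inhibition of all tested compounds on the plate plus 3 SD, cut at about 37% in these data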;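 note: 0% = orexin A challenge wells and 100% = SB-334867-A antagonist wells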
OX1R antag-2 = OX1R (human) antagonism | actives 1.8% (n = 330,000) | OX1R-expressing cells, FRET antagonist read-out | inhibition, % at 6.6 µM | O43613; in the data active = inhibition mostly above about 38%, no sharp cut-off; inactive = mostly below about 40%;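 note: 0% = agonist challenge alone and 100% = reference antagonist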
TAAR1 antag = antagonists of human TAAR1 | Q96RJ0 | CHO RD-HGA16 TAAR1, Fluo-8 calcium fluorescence, antagonist | inhibition, % at 3 µM | actives 1.5% (n = 360,000) | AID 624466;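 active = inhibition above a per-plate cutoff, the mean inhibition of test compounds on that plate plus 3 SD, cut at about 49% in these data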;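 note: 0% = DMSO plus EC80 beta-PEA response and 100% = DMSO alone without agonist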
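Test system: hTAAR1-expressing CHO RD-HGA16 cells, Gα16-coupled; Probe or stimulus: EC80 β-phenethylamine stimulus; Compound dosing: single nominal final test compound concentration of 3 µM; Timing: 140 s kinetic read after compound, 140 s after agonist; Signal: Fluo-8 calcium-sensitive fluorescence; Measure: % inhibition of agonist calcium response; Controls: DMSO and EC80 PEA controls.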
* hit, by the source's call; / = not tested or not shown.

SMILES	TAAR1 agonist	CHO parental Ca	OX1R antag-1	OX1R antag-2	TAAR1 antag
COCc1cccc(-c2csc(C(C)(O)c3cccc(F)c3)n2)c1 (centres undefined)	3	/	/	/	21
NC(=O)c1ccsc1NC(=O)COC(=O)c1ccc(Cl)c(N)c1	14	-21	-3	28	53*
Cc1ccc(S(=O)(=O)N2[C@@H](c3ccc(Cl)cc3)C(C(=O)O)=CC[C@H]2c2ccc3c(c2)OCO3)cc1	2	2	-18	31	7
CN(CC(=O)Nc1ccc(F)cc1[N+](=O)[O-])C1CCS(=O)(=O)C1 (centres undefined)	10	-2	16	34*	-7
COc1cc2c(cc1NC(=O)c1ccccc1F)CCCC2	1	-3	-23	21	-30
CCOC(=O)c1sc(NC(=O)c2ccc(S(=O)(=O)N(C)C)cc2)cc1C	15	-15	6	58*	13
COCCn1c(-c2ccccc2)csc1=Nc1cccnc1	9	-19	-31	29	17
Cc1cc(C)cc(N(CC(=O)NC2CCCC2)C(=O)CCC(=O)Nc2nc(C)cs2)c1	43*	-19	-11	23	-7
Cc1ccc(C(=O)NCCN2CCC(n3c(=O)[nH]c4ccccc43)CC2)cc1C	5	/	/	/	5
COc1cc(/C=N/Nc2nc3ccccc3[nH]2)cc(OC)c1O	6	-3	9	31	-14
COc1ccc(C2=Nc3ccccc3NC(=O)C2N(CCc2ccccc2)C(=O)c2cccs2)cc1 (centres undefined)	44*	/	/	/	35
Cc1nnc(SCc2nc3ccccc3[nH]2)s1	20	-5	-2	-7	5
COc1ccc(Cn2c(=N)c(C(=O)NCC3CCCO3)cc3c(=O)n4ccccc4nc32)cc1 (centres undefined)	0	-20	-39	61*	-8
CC(=O)N1CCN(C(=O)c2ccc3c(c2)S(=O)(=O)c2ccccc2C3=O)CC1	3	-14	-11	69*	1
FC(F)(F)c1nc2nc(Cl)c(Cl)nc2n1CCCN1CCOCC1	1	/	/	/	17
Nc1sc(-c2ccccc2)cc1C(=O)N1CCN(c2ccccc2)CC1	-1	/	/	/	-28
Cc1ccc(-n2c(-c3ccccc3)c[n+]3c2CCc2ccccc2-3)c(C)c1	1	54*	17	37	15
O=C(NCC(O)c1ccc2ccccc2c1)c1c(F)cccc1F (centres undefined)	12	-12	-5	-10	15
O=C(NCCCCC(NC(=O)c1ccccc1)C(=O)O)OCc1ccccc1 (centres undefined)	1	/	/	/	5
COc1ccc(-n2c(C)nc3c(cnn3-c3ccc(Cl)cc3)c2=O)cc1	3	40*	19	35	10
S=C(NCc1ccc(Cl)cc1Cl)NC1CCCCC1	12	28*	8	11	30
COc1cccc(CN(C)C(=O)c2cccc(S(=O)(=O)N3CCN(c4ccc(F)cc4)CC3)c2)c1OC	3	35*	13	36	30
Cn1cc2cccc([N+](=O)[O-])c2n1	1	-1	0	74*	8
Cc1ccc(NC(=S)NNC(=O)c2cccc([N+](=O)[O-])c2)cc1Cl	1	-15	-15	40*	-20
CCCNC(=O)c1ccc(N2CCC3(CC2)CC(c2cccc(Br)c2)=NO3)c([N+](=O)[O-])c1	5	16	7	40	51*
SMILES	TAAR1 agonist	CHO parental Ca	OX1R antag-1	OX1R antag-2	TAAR1 antag
CCCN(C(=O)c1cnccn1)c1c(N)n(Cc2ccccc2)c(=O)[nH]c1=O	-2	-18	0	8	-3
O=[N+]([O-])c1ccc(Nc2ccc(F)cc2)nc1	0	1	-2	26	-11
Cc1nnc(Sc2cc(NCCO)c([N+](=O)[O-])c3nonc23)s1	-1	/	/	/	-5
Cc1csc(=O)n1CCC(=O)OCC(=O)Nc1cc(Cl)ccc1[N+](=O)[O-]	4	-8	-18	53*	-16
Oc1ccc(C[C@H]2CNC(=S)N2CC2CCCN2C[C@H](Cc2ccccc2)N2C[C@H](Cc3ccc(O)cc3)N(CC3CCCCC3)C2=S)cc1 (some centres undefined)	0	/	/	/	-12
CCCCCc1nnc(NC(=O)NS(=O)(=O)c2ccc(C)cc2)s1	2	-11	-23	7	-10
Cc1ccc(C)c(S(=O)(=O)N2CCCC2CNC(=O)c2ccc([N+](=O)[O-])cc2)c1 (centres undefined)	1	-2	-31	54*	-21
CCCn1c2c(c(=N)c3c1CCC3)CCC2	11	-4	-14	7	2
COC(=O)[C@]12C[C@H](CC(=O)N3CCCC3)C(=O)N(Cc3ccccc3)C1=C[C@H](C1CCCC1)O[C@@H]2C	-2	/	/	/	4
Cc1cc(OCC(=O)Nc2ccc3oc(-c4ccncc4)nc3c2)ccc1Cl	4	-4	-13	9	-6
